Series [1] deals with T1, Histamine H3 receptor (Homo sapiens, UniProt Q9Y5N1). In words: Antagonist activity at human histamine H3 receptor. The format is functional. To be noted: read-out: pA2 (converted).
For series [2], the target named is Sodium-dependent serotonin transporter (Rattus norvegicus, UniProt P31652). In words: Binding affinity at rat SERT.
In series [3] the target is Sodium-dependent serotonin transporter (Homo sapiens, UniProt P31645). Nature of the series: Binding affinity at human SERT.
Sequence of Sodium-dependent serotonin transporter (Homo sapiens, UniProt P31645) (P31645 whole entry): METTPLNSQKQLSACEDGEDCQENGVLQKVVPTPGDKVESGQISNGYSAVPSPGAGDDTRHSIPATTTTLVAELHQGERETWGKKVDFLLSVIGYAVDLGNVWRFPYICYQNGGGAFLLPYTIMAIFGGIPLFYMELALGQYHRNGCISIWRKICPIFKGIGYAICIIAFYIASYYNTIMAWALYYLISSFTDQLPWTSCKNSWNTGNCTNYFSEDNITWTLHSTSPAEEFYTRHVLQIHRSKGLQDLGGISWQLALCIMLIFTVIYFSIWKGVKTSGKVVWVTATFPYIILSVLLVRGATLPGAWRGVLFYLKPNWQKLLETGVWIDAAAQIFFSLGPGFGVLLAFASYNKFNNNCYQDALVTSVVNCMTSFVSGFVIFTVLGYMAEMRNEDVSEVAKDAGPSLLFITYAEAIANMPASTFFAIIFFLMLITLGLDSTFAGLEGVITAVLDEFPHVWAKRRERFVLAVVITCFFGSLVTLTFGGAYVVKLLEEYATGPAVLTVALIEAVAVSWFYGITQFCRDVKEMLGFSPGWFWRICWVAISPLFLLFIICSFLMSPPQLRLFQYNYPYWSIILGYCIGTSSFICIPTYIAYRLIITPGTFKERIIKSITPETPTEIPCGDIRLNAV
Series [4] concerns the target T1, Histamine H3 receptor. In words: Binding affinity at human histamine H3 receptor.
A short description of series [5]: Plasma clearance in po and iv dosed rat. The format is ADME, organism-based.
Series [6] is described as follows: (§1) Volume of distribution at steady state in po and iv dosed rat. To be noted: in vivo, read-out: Vdss. Format: ADME, organism-based.
A short description of series [7]: (§2) Half life in po and iv dosed rat. The following applies: in vivo. Format: ADME, organism-based.
Series [8] can be described thus: (§3) Bioavailability in po dosed rat. Format: ADME, organism-based. The following applies: in vivo.
For series [9], the system named is Rattus norvegicus. The series is described as §1. Format: ADME, organism-based. The following applies: in vivo.
The test system of series [10] is Rattus norvegicus. The description is as §2. Format: ADME, organism-based. The following applies: in vivo.
The test system of series [11] is Rattus norvegicus. The series is described as §3. Format: ADME, organism-based. The following applies: in vivo.
A short description of series [12]: Cmax in rat brain at 10 mg/kg, po. The format is ADME, organism-based. More on the design: dose 10 mg/kg, route oral.
The subject of series [13] is Voltage-gated potassium channel. Nature of the series: Binding affinity for potassium channel at 1 uM. The following applies: human. Format: protein assay.
In series [14] the test system is Voltage-gated calcium channel. Nature of the series: Binding affinity for calcium channel at 1 uM. The format is protein-complex assay. The following applies: human.
In series [15] the target is Sodium-dependent noradrenaline transporter (Homo sapiens, UniProt P23975). In words: Inhibition of [3H]nisoxetine uptake in human NET expressed in MDCK cells. The format is cell-based.
Sequence of Sodium-dependent noradrenaline transporter (P23975 whole entry): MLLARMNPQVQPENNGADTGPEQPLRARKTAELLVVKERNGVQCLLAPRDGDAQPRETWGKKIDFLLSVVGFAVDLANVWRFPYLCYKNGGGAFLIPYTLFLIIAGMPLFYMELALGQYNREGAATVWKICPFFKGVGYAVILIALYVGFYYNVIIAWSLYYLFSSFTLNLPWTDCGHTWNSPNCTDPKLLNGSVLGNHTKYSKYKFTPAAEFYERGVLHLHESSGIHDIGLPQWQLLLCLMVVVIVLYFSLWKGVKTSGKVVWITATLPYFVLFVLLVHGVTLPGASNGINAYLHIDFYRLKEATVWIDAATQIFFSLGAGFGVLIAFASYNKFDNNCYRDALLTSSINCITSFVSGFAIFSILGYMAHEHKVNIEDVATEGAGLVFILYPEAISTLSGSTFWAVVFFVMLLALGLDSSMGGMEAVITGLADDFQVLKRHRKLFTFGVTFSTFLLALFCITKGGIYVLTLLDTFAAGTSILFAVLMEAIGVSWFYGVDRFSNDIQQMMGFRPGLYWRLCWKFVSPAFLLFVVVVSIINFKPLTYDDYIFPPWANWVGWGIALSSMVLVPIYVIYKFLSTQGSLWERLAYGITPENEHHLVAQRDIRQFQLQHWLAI
The target of series [16] is Sodium-dependent dopamine transporter (Homo sapiens, UniProt Q01959). In words: Inhibition of [3H]WIN-uptake in human DAT expressed in CHO cells. Format: cell-based. In short, it runs like this:
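Human DAT expressed in CHO cells; membranes were incubated on ice for 2 h with 10.9 nM [3H]-WIN 35,428, then harvested by rapid filtration. Nonspecific binding was defined with GBR-12909. Ki values are means of at least three experiments run in triplicate, with SEM.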

The species named for series [17] is Rattus norvegicus. In words: Ex vivo receptor occupancy at SERT in rat. Format: functional.
The species entered for series [18] is Rattus norvegicus. In words: Ex vivo receptor occupancy at histamine H3 receptor in rat. Format: functional.
A further series has as its system Brain. In words: Drug level in rat brain at 0.1 mg/kg. The format is ADME, organism-based. The arrangement: dose 0.1 mg/kg. The following applies: in vivo, read-out: Drug uptake.

Sequence of Sodium-dependent serotonin transporter (Rattus norvegicus, UniProt P31652) (P31652 whole entry): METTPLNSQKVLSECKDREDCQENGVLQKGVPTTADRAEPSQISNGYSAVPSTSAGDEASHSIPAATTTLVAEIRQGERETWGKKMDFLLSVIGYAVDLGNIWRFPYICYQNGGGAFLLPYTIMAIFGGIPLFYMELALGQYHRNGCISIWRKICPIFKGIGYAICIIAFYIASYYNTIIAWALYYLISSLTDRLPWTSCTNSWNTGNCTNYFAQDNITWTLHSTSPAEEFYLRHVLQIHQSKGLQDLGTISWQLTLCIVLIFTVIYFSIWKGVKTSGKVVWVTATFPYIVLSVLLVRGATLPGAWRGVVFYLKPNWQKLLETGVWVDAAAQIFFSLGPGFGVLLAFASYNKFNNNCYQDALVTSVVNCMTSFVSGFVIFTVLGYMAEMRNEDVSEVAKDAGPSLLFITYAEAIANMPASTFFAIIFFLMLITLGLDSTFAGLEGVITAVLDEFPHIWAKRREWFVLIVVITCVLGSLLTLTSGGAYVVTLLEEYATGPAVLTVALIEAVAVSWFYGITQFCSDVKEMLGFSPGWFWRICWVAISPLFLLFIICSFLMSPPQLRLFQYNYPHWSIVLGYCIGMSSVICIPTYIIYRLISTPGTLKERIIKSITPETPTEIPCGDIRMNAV
T1 sequence (Q9Y5N1 whole entry): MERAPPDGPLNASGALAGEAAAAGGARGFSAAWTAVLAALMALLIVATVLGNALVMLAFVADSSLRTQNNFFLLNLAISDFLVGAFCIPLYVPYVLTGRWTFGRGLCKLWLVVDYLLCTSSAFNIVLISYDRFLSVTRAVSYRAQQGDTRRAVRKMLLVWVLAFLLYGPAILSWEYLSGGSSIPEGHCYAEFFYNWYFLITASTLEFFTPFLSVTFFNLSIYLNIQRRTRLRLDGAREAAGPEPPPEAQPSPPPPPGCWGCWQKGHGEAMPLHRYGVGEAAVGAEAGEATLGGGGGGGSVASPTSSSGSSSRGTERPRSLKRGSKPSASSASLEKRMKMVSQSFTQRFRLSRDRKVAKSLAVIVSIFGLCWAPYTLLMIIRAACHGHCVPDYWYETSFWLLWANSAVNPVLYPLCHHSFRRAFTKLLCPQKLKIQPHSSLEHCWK
Sequence of Sodium-dependent dopamine transporter (Q01959 whole entry): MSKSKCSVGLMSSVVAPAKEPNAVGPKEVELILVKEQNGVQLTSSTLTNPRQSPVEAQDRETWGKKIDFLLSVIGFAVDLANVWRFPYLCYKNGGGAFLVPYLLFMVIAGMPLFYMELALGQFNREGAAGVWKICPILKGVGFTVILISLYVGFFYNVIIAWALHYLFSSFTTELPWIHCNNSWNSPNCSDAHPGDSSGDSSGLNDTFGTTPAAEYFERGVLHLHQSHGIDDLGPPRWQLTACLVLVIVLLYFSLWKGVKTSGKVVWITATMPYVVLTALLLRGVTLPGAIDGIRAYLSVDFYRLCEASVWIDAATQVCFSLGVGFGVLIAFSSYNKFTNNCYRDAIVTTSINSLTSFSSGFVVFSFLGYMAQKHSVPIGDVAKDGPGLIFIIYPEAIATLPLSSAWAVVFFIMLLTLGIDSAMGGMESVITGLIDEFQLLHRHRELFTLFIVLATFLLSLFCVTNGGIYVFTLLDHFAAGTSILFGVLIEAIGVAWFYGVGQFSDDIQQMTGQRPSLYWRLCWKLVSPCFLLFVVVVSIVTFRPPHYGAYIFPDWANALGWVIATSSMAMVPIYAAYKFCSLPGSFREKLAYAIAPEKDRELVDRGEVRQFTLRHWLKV

For the compound `COc1ccc(C2CN(C)Cc3cc(OCCCN4CCOCC4)ccc32)cc1` (stereo unspecified), at Histamine H3 receptor [1], the Kb is 2.29 nM.

Take `CCOc1ccc(C2CN(C)Cc3cc(OCCCN4CCC(F)CC4)ccc32)cc1` (stereo unspecified): the Ki came to 2.7 nM in series [2], 4.7 nM in [3] and 7.3 nM on Histamine H3 receptor [4]. The compound also gave a clearance in series [5] of 29.9 mL/min/kg. Also, the Vd in series [6] was 15.5 L/kg. Also, the half-life in series [7] was 10.3 h. In [8], the bioavailability was 11%.

`COc1ccc(C2CN(C)Cc3cc(OCCCN4CCC(F)CC4)ccc32)cc1Cl` (stereo unspecified): the Ki in series [2] was determined as 5.3 nM; in series [3], 5.7 nM; at Histamine H3 receptor [4], 9.7 nM. Also, the Kb at Histamine H3 receptor [1] is 6.17 nM.

Regarding `CN1Cc2cc(OCCCN3CCC(F)CC3)ccc2C(c2ccc(Cl)cc2)C1` (stereo unspecified), the Ki turned out to be 16 nM in series [2] and 8.3 nM on Histamine H3 receptor [4].

As for `CN1Cc2cc(OCCCN3CCC(F)CC3)ccc2C(c2ccccc2Cl)C1` (stereo unspecified), the Ki in series [2] came to 17 nM; in series [3], 18 nM; at Histamine H3 receptor [4], 5.6 nM.

For `CN1Cc2cc(OCCCN3CCC(F)CC3)ccc2C(c2ccc(Cl)c(Cl)c2)C1` (stereo unspecified), the Ki in series [2] is 8.3 nM; in [3], 21 nM; on Histamine H3 receptor [4], 31 nM. At Histamine H3 receptor [1], the Kb was 33.1 nM.

As to `CN1Cc2cc(OCCCN3CCC(F)CC3)ccc2C(c2cc(Cl)ccc2Cl)C1` (stereo unspecified), the Ki in series [2] was determined as 120 nM; in series [3], 107 nM; at Histamine H3 receptor [4], 9.3 nM. Further, the Kb on Histamine H3 receptor [1] was 4.57 nM.

Regarding `CN1Cc2cc(OCCCN3CCC(F)CC3)ccc2C(c2ccc(C(F)(F)F)cc2)C1` (stereo unspecified), the Ki in [2] is 14 nM; in series [3] it was 8.6 nM; at Histamine H3 receptor [4], 18 nM.

For the compound `CN1Cc2cc(OCCCN3CCC(F)CC3)ccc2C(c2cccc(C(F)(F)F)c2)C1` (stereo unspecified), the values for the Ki (in [2]; in series [3]; on Histamine H3 receptor [4]) were 30 nM, 15 nM and 11 nM, respectively.

`CN1Cc2cc(OCCCN3CCC(F)CC3)ccc2C(c2ccc(C#N)cc2)C1` (stereo unspecified): the Ki is 7.8 nM in series [2], 16 nM in series [3] and 3.5 nM on Histamine H3 receptor [4]. For the same compound, the Kb on Histamine H3 receptor [1] is 1.41 nM.

`Cc1ccc(C2CN(C)Cc3cc(OCCCN4CCC(F)CC4)ccc32)cc1` (stereo unspecified): the values for the Ki (in series [2]; in series [3]; on Histamine H3 receptor [4]) were 4.4 nM, 13 nM and 8.3 nM, respectively.

As to `CN1Cc2cc(OCCCN3CCC(F)CC3)ccc2C(c2ccc(SC(F)(F)F)cc2)C1` (stereo unspecified), the Ki in series [2] was found to be 36 nM; in series [3], 34 nM; on Histamine H3 receptor [4], 46 nM.

`CN1Cc2cc(OCCCN3CCC(F)CC3)ccc2C(c2ccc(OC(F)F)cc2)C1` (stereo unspecified): the Ki was 4.3 nM in series [3] and 10 nM on Histamine H3 receptor [4]. Also, at Histamine H3 receptor [1], the Kb is 4.37 nM.

In turn, `COc1ccc([C@H]2CN(C)Cc3cc(OCCCN4CCOC[C@@H]4C)ccc32)cc1` showed a Ki at Histamine H3 receptor [4] of 6.9 nM. Further, the Kb at Histamine H3 receptor [1] was 2.95 nM.

`CN1Cc2cc(OCCCN3CCC(F)CC3)ccc2C(c2ccc(S(C)(=O)=O)cc2)C1` (stereo unspecified): the Ki in series [2] was 22 nM; in series [3], 135 nM.

In the case of `CN1Cc2cc(OCCCN3CCC(F)CC3)ccc2C(c2ccccc2)C1` (stereo unspecified), the Ki was 46 nM in series [3] and 3.3 nM at Histamine H3 receptor [4]. Besides, the Kb at Histamine H3 receptor [1] was 0.724 nM.

As for `COc1cccc(C2CN(C)Cc3cc(OCCCN4CCC(F)CC4)ccc32)c1` (stereo unspecified), the Ki in series [2] is 4.3 nM; in series [3] it was 4.3 nM; at Histamine H3 receptor [4] it was 2 nM. Moreover, on Histamine H3 receptor [1], the Kb is 0.851 nM.

Regarding `CN1Cc2cc(OCCCN3CCC(F)CC3)ccc2C(c2cccc(Cl)c2)C1` (stereo unspecified), affinity in [3] was put at a Ki of 24 nM. Moreover, the Kb at Histamine H3 receptor [1] is 1.38 nM.

Regarding `COc1ccc(C2CN(C)Cc3cc(OCCCN4CCC(F)CC4)ccc32)cc1` (racemic), the Ki in [2] was found to be 1.7 nM; in series [3] it was 2.7 nM. In addition, the Vdss in the series on Rattus norvegicus [9] amounted to 19.9 L/kg. The same compound yielded a t1/2 in the series on Rattus norvegicus [10] of 16 h. The same compound had a F in the series on Rattus norvegicus [11] of 6%. The compound also gave a Cmax in series [12] of 1500 nM.

Consider `CSc1ccc(C2CN(C)Cc3cc(OCCCN4CCC(F)CC4)ccc32)cc1` (racemic), for which the Ki in [2] is 2 nM; in [15] it was 118 nM; in series [16], 46 nM. Besides, the Activity entry in [13] and in series [14] was “Not Active” in each case. This compound yielded a clearance in series [5] of 18.5 mL/min/kg. The Vd in series [6] turned out to be 9.6 L/kg. Moreover, the half-life in [7] is 9.9 h. For the same compound, the bioavailability in [8] is 21%. Besides, the Cmax in series [12] turned out to be 2400 nM. Further, the ED50 stood at 0.1 mg/kg in the series filed under Rattus norvegicus [17] and 0.05 mg/kg in the series filed under Rattus norvegicus [18]. In addition, the concentration in the series with Brain amounted to 130 nM.

On to `COc1ccc(C2CN(C)Cc3cc(OCCCN4CCC(F)CC4)ccc32)cc1` (single isomer, unassigned; (-)), for which the Ki in series [2] is 4.5 nM; in series [3], 9.3 nM.

Consider `COc1ccc(C2CN(C)Cc3cc(OCCCN4CCC(F)CC4)ccc32)cc1` (stereo in doubt; 12b), for which the clearance in series [5] came to 32.3 mL/min/kg. Moreover, in the series with Rattus norvegicus [9], the Vdss worked out at 5.1 L/kg. In [7], this compound gave a half-life of 13.3 h. In the series with Rattus norvegicus [11], this compound came in with an F of 13%.

Regarding `CSc1ccc(C2CN(C)Cc3cc(OCCCN4CCC(F)CC4)ccc32)cc1` (stereo in doubt; 12o), the Ki in series [2] was found to be 2.3 nM; in [3], 8.8 nM.

For the compound `CSc1ccc(C2CN(C)Cc3cc(OCCCN4CCC(F)CC4)ccc32)cc1` (stereo in doubt; (-)/-12p), the results for the Ki in series [2] and in [3] were 5 nM and 4.2 nM, respectively.

Source of the values: ChEMBL document CHEMBL1138430, “Novel tetrahydroisoquinolines are histamine H3 antagonists and serotonin reuptake inhibitors” (Bioorg Med Chem Lett, 2007).
